Results: ChEMBL document CHEMBL1140775, “Low-density lipoprotein (LDL)-antioxidant lignans from Myristica fragrans seeds” (Bioorg Med Chem Lett, 2008)
The source made the active and inactive calls. The calls are words filed in the database; no cut-off is given here.

Key:
Format in all cases: functional
[1] = Antioxidant activity against LDL-oxidation by TBARS assay
Outline: (§1)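 Copper-mediated oxidation of human plasma LDL (120 µg/mL); oxidation quantified by TBARS formation. Mean of two independent experiments, each in duplicate.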

[2] = Antioxidant activity assessed as inhibition of LDL-oxidation at 20 uM by TBARS assay; outline: as §1
[3] = Antioxidant activity assessed as inhibition of apoB100 fragmentation at 20 uM by SDS-PAGE method
Outline: (§2)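 Human LDL in PBS incubated 4 h at 37 °C with 5 µM CuSO4 with or without compound. About 2.0 µg LDL protein run on 7.5% SDS-PAGE, Coomassie-stained, densitometrically scanned; apoB-100 band area given as absorbance units per mm.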

[4] = Antioxidant activity against LDL-oxidation assessed as conjugated diene formation lag time at 1.0 uM
Outline: (§3)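 Human plasma LDL (120 µg protein/mL) oxidized with 5 µM CuSO4, with or without compound; conjugated diene formation read as absorbance at 234 nm every 10 min for 4 h. Lag time taken as elapsed time before onset of rapid conjugated hydroperoxide formation.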

THP-1 [5] = assay: Antioxidant activity against LDL-oxidation in human THP1 cells assessed as malondialdehyde level per mg of LDL protein at 5 uM
Outline: (§4)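 PMA-differentiated THP-1 macrophages incubated 24 h at 37 °C in serum-free RPMI 1640 with LDL (100 µg/mL) and 2 µM Cu2+, with or without compound. TBARS measured directly in harvested medium, expressed as MDA nmol/mg LDL protein; mean ± SD, n = 3.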

[6] = Antioxidant activity assessed as inhibition of copper-mediated LDL-oxidation at 10 uM by relative electrophoretic mobility method
Outline: (§5)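 LDL (120 µg/mL in PBS) incubated 12 h at 37 °C with 5 µM CuSO4 with or without compound. About 2.0 µg LDL protein run on 0.7% agarose gel, Coomassie-stained, densitometrically scanned; migration distance measured, protection expressed relative to native and fully oxidized LDL.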

THP-1 [7] = assay: Antioxidant activity against LDL-oxidation in human THP1 cells assessed as malondialdehyde level per mg of LDL protein at 1 uM; outline: as §4
[8] = Antioxidant activity assessed as inhibition of copper-mediated LDL-oxidation at 20 uM by relative electrophoretic mobility method; outline: as §5
[9] = Antioxidant activity assessed as inhibition of apoB100 fragmentation at 10 uM by SDS-PAGE method; outline: as §2
[10] = Antioxidant activity against LDL-oxidation assessed as conjugated diene formation lag time at 3.0 uM; outline: as §3

## COc1cc(C(OC)C(C)C(C)Cc2ccc3c(c2)OCO3)ccc1O (centres undefined)
[1]
  IC50: 7.9 µM
[2]
  inhibition: 28.9%

## COc1cc([C@@H](O)[C@H](C)[C@H](C)Cc2ccc3c(c2)OCO3)ccc1O
[1]
  IC50: 6.3 µM
[2]
  inhibition: 45.7%

## COc1cc(C[C@H](C)[C@H](C)Cc2ccc(O)c(O)c2)ccc1O
[1]
  IC50: 3.6 µM
[2]
  inhibition: 91%

## COc1cc([C@H]2c3cc4c(cc3C[C@@H](C)[C@@H]2C)OCO4)ccc1O
[1]
  IC50: 7.3 µM
[2]
  inhibition: 40.9%

## C[C@H](Cc1ccc2c(c1)OCO2)[C@H](C)Cc1ccc2c(c1)OCO2
[1]
  Activity: inactive
[2]
  inhibition: 0%

## COc1cc(C[C@H](C)[C@H](C)Cc2ccc3c(c2)OCO3)ccc1O [AUSTROBAILIGNAN 6]
[1]
  IC50: 7.5 µM
[2]
  inhibition: 64.5%

## COc1cc(C[C@@H](C)[C@@H](C)Cc2ccc(O)c(OC)c2)ccc1O [MESODIHYDROGUAIARETIC ACID]
[3]
  inhibition: 93%
[4]
  Activity: 140 min
THP-1 [5]
  Activity: 35.2 nmol
[6]
  inhibition: 72%
[1]
  IC50: 2.6 µM
[2]
  inhibition: 93%
THP-1 [7]
  Activity: 306.3 nmol
[8]
  inhibition: 82%
[9]
  inhibition: 54%

## CC(C)(Sc1cc(C(C)(C)C)c(O)c(C(C)(C)C)c1)Sc1cc(C(C)(C)C)c(O)c(C(C)(C)C)c1 [PROBUCOL]
[10]
  Activity: 67 min
[1]
  IC50: 3.1 µM
[2]
  inhibition: 92%
